Compound activity (PubChem)
Shown are actives, neighbours in structure and some others; about 12% of the full set was active somewhere.
CHOP inh – inhibitors of CHOP promoter induction, primary screen, cell-based, unfolded protein response, luciferase reporter | CHO-K1 CHOP-promoter luciferase, tunicamycin-induced, 15-18 h | inhibition, % at 10 µM | 220,000 tested, 3.8% active;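 active means compounds that reduced the stress-induced luciferase reporter signal by more than about 70% of percent inhibition, limit read from the data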
Rad51 HR inh – human RAD51 strand exchange inhibitors, primary screen, biochemical, fluorescence | hRad51 DNA strand exchange, fluorescence dequenching | inhibition, % at 10 µM | 200,000 tested, 0.085% active;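 active means inhibition above 40% at the single screening dose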
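System: hRad51 filaments on single-stranded DNA; reagent: Fluorescein- and BHQ1-tagged 47-mer duplex; compound dosing: one concentration, 10 µM final; timing: filaments 15 min 37 °C, then compound 30 min; measured by: fluorescein emission 520 nm, excitation 485 nm; benchmarks: per-plate controls and blanks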
PKD1 inh – inhibitors of human PKD1 kinase, biochemical, fluorescence polarization; Serine/threonine-protein kinase D1 (Homo sapiens), Q15139; PKD1 kinase fluorescence polarization assay; inhibition, % (concentration not given with the values); 200,000 tested, 0.056% active
Lmaj promast – Leishmania major promastigote growth inhibition, primary screen; 200,000 tested, 9% active; Leishmania major promastigotes, resazurin fluorescence viability; inhibition, % at 10 µM;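 further: promastigotes grown with compound for 44 hours at 28 °C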
Arbovirus inh – antivirals against arbovirus infection, primary screen, cell-based, full library, 10K replicate subset; arbovirus infection cell-based antiviral screen; inhibition, % at 10 µM; 200,000 tested, 0.37% active; AID 1251, 2008; in the data active means inhibition above about 30%
Wee1 stabilizer – Wee1 degradation inhibitors, primary screen, cell-based, HeLa, Wee1K328M-luciferase, luminescence | Wee1-like protein kinase (Homo sapiens), P30291 | HeLa Luc-Wee1K328M stability; 100% = proteasome inhibitor MG132 effect | reporter increase, % at 5 µM | 220,000 tested, 1.2% active | AID 1321, 2008;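 active means activation above the mean of all tested compounds plus 3 SD, set per screening run, cut at about 8.8% in these data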;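 further: cells exposed to compound for 20 h before luminescence read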
Numbers stand for hits; . = inactive; / = no result given. Unless noted, no stated cut-off is given here; in the data, active means inhibition above about 50%; inactive means the rest.

SMILES	CHOP inh	Rad51 HR inh	PKD1 inh	Lmaj promast	Arbovirus inh	Wee1 stabilizer
CCN(CC)c1ccc(/C=N/Nc2nc3ccccc3[nH]2)cc1	.	.	.	100	.	.
O=C(CS(=O)(=O)c1ccc(Cl)cc1)NCCS(=O)(=O)c1ccc(Cl)cc1	.	.	.	.	.	.
Cc1ccc(C)c(-n2c3nc(=O)[nH]c(=O)c-3cc3cc([N+](=O)[O-])ccc32)c1	.	/	.	97.2	.	.
C=CCc1cc(/C=C2/NC(=O)N(CC)C2=O)cc(OCC)c1OCc1ccc(C(=O)O)cc1	.	.	.	.	.	.
CCNCc1cc(Br)c(OCC(=O)Nc2ccccc2)c(OC)c1	.	.	.	100.6	.	.
COc1cccc(CNC(=S)Nc2cc(C)ccc2C)c1	.	.	.	.	.	.
COCCCn1c(O)c(/C=C2\N=C(C#N)C(=Nc3ccc(C)cc3)O2)sc1=S	.	/	/	/	/	.
COc1ccc(C2c3[nH]c4ccccc4c3CCN2C(=O)c2cn3ccccc3n2)c(F)c1 (configuration not stated)	.	/	.	53	.	.
COc1ccc(-c2noc(CSc3nnc(-c4ccncc4)n3-c3ccc(F)cc3)n2)cc1OC	.	.	.	71.7	.	.
Cc1ccc(-n2nc(-c3ccco3)cc2C(=O)O)c(C)c1	.	.	.	.	.	.
CC(C1CC2CCC1C2)n1c(-c2ccco2)n[nH]c1=S (configuration not stated)	.	.	.	.	.	.
O=c1c2c(-c3cccs3)csc2ncn1/N=C/c1ccc(OC(F)F)cc1	77.4	.	.	.	.	.
OCCNCc1ccc(OCc2ccc(Cl)cc2Cl)cc1	.	.	.	100	.	.
CC(=O)Nc1cc(NC(C)=O)ncn1	.	.	/	/	/	.
CN(C)c1ccc2c(c1)Sc1cc(N(C)C)ccc1N2C(=O)c1ccccc1	.	.	/	/	/	.
Cc1ccc(C(=O)NC(=C(Cl)Cl)S(=O)(=O)c2ccc(C)cc2)cc1	.	/	.	62	.	.
CCOC(=O)/C=C/C(=O)Nc1ccc(S(=O)(=O)N(C)c2ccccc2)cc1	.	.	.	.	.	10.1
COc1ccc(C2C(C#N)=C(N)Oc3c2ccc2cccnc32)cc1OC (configuration not stated)	.	.	.	.	.	.
N#C/C(=C\c1ccc(F)c(Cl)c1)S(=O)(=O)c1ccccn1	.	.	/	/	/	.
CCC(Sc1nc2cc(OC)c(OC)cc2c(=O)n1CCc1ccc(OC)c(OC)c1)C(=O)NCCOC (configuration not stated)	.	.	.	80	.	.
CCCCCCCCNC(=O)CC(NS(=O)(=O)c1ccc(NC(C)=O)cc1)C(C)C (configuration not stated)	.	/	.	.	.	.
COc1ccc(/C=N\NC(=O)COc2ccc(Cl)cc2Cl)c(C(=O)O)c1OC	.	.	.	.	.	.
O=C(O)CCN1C(=O)/C(=C/c2ccc(-c3nc4ccccc4s3)o2)SC1=S	.	/	.	.	42	.
O=C(CSc1nnc(-c2ccncc2)n1Cc1ccco1)Nc1nc(-c2ccccc2)cs1	77	.	.	.	.	.
CC(=O)N1CCN(c2c(F)c(F)c(C(F)(F)F)c(F)c2F)CC1	.	.	.	.	.	.
SMILES	CHOP inh	Rad51 HR inh	PKD1 inh	Lmaj promast	Arbovirus inh	Wee1 stabilizer
COc1ccc(C(=O)NCc2nnc(SCC(=O)N3CCc4ccccc43)n2Cc2ccccc2)cc1	.	.	.	64.5	.	.
COc1ccc(CCNC(=O)N2c3ccccc3Sc3ccccc32)cc1	/	.	.	68	/	.
CCOC(=O)N1CCN(C(=O)c2ccc3c(=O)n(-c4cc(OC)ccc4OC)c(=S)[nH]c3c2)CC1	.	/	.	.	.	.
CC(C)(C)C(=O)COC(=O)c1cc(-c2cccnc2)nc2ccccc12	.	.	.	.	.	.
CC1CC(O)(Cc2ccccc2)C(C)CN1C (configuration not stated)	.	.	.	.	.	.
O=C(O)c1cccnc1Br	.	.	.	.	.	.
Cc1nc(CS(=O)c2ccc(Cl)cc2)cc(NCc2ccc(Cl)cc2Cl)n1 (configuration not stated)	.	.	.	.	85.0	.
COc1ccc(/C=N\N=C2/SC(CC(=O)O)C(=O)N2c2ccc(O)cc2)cc1OC (configuration not stated)	.	.	.	56	.	.
O=C(/C=C/c1ccccc1)N/C(=C/c1ccccc1)C(=O)Nc1cccc(C(=O)O)c1	.	.	.	.	.	.
CCN1CCN(C(=O)CN(C)S(=O)(=O)c2ccc(OC)c(C)c2)CC1	.	.	.	98	.	.
CN1CCc2c(sc3c2C(=O)NC(c2ccco2)N3)C1 (configuration not stated)	.	.	.	.	.	.
CC(NC(=O)c1ccccc1)c1nnc(SCc2nc3ccccc3c(=O)[nH]2)n1C (configuration not stated)	.	.	.	.	.	8.8
COc1ccc2[nH]cc(CCNC(C)=O)c2c1	.	.	/	/	/	/
Cc1snc(SCC(=O)c2ccc(Cl)cc2)c1C#N	.	.	.	99	.	.
CC(=O)N(C)c1ccc(NC(=O)/C=C/c2ccccc2Cl)cc1	.	.	.	60	.	.
COC(=O)Cn1ncc(N2C3CC(CC(C)(C)C3)C2C)c(Cl)c1=O (configuration not stated)	.	.	.	81	.	.
COc1cc(C2=NC(CO)(CO)CO2)cc(OC)c1OC	.	.	.	.	.	.
COc1ccc(NC(=O)CSc2nnc(NC(=O)c3ccc(S(=O)(=O)N4CCOCC4)cc3)s2)cc1	.	.	.	76.1	.	.
NC(=O)c1ccccc1NC(=O)Nc1cccc(Cl)c1Cl	.	.	.	64.8	.	.
Cc1cccc(OCCCOc2cccc3cccnc23)c1C	.	.	.	69	.	.
CCc1cc2c(COC(=O)c3c(C)noc3C)cc(=O)oc2cc1O	95	.	.	86	.	.
CC(C(=O)O)N1CCCCC1 (configuration not stated)	.	.	/	/	/	.
CCC(C)n1c(=S)[nH]c2c(sc3ccc([N+](=O)[O-])cc32)c1=O (configuration not stated)	.	.	.	.	.	.
O=C(c1ccccc1)c1ccc(O)cc1O	.	/	.	.	.	.
CN(Cc1ccccc1)C(=O)c1ccc([N+](=O)[O-])o1	.	.	.	86.0	.	.
Cc1ccc2nc3c(c(N)c2c1)CCN3c1ccccc1	.	.	.	89	.	.
CCCC(=O)O[C@H]1C[C@@H](C)N(C(=O)c2ccccc2)c2ccc(C)cc21	74	.	.	.	.	.
C=CCn1c(SCC(=O)Nc2ccc3c(c2)OCO3)nc2ccccc2c1=O	.	.	.	.	.	.
c1ccc(-c2ccc(CN3CCN(c4ncccn4)CC3)cc2)cc1	.	.	.	.	.	.
